Laboratory results from ChEMBL document CHEMBL1806378, “Osteogenic constituents from Pterospermum acerifolium Willd. flowers” (Bioorg Med Chem Lett, 2011).
Active and inactive are the calls of the source. The rule behind the calls is not given here.

What was measured:
Osteoblast [1] = assay: Induction of osteogenesis in rat calvaria-derived primary osteoblasts assessed as increase in ALP activity after 48 hrs by bradford assay relative to control; format: functional, cell-based
Outline: (§1)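 Primary rat calvarial osteoblasts (2 × 10^3 cells) seeded and exposed to graded compound concentrations for 48 h; BMP-2 as positive control, vehicle as control. ALP measured with p-nitrophenylphosphate substrate, read at 405 nm, normalized to total protein by Bradford assay. Three independent experiments, six replicates per point; mean ± SEM, one-way ANOVA versus control.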

Osteoblast [2] = assay: Induction of osteogenesis in rat calvaria-derived primary osteoblasts assessed as increase in ALP activity at 10 pM after 48 hrs by bradford assay relative to control; format: functional, cell-based; outline: as §1
Osteoblast [3] = assay: Induction of osteogenesis in rat calvaria-derived primary osteoblasts assessed as increase in ALP activity at 100 pM after 48 hrs by bradford assay relative to control; format: functional, cell-based; outline: as §1
Osteoblast [4] = assay: Induction of osteogenesis in rat calvaria-derived primary osteoblasts assessed as increase in ALP activity at 1 nM to 1 uM after 48 hrs by bradford assay relative to control; format: functional, cell-based; outline: as §1
[5] = Cytotoxicity against rat calvaria-derived primary osteoblasts assessed as cell viability by MTT assay; format: cell-based; conditions: osteoblast
Osteoblast [6] = assay: Induction of osteogenesis in rat calvaria-derived primary osteoblasts assessed as increase in BMP2 mRNA level at 100 pM after 48 hrs by quantitative PCR analysis; format: functional, cell-based
Outline: (§2)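 Primary rat calvarial osteoblasts treated 48 h at 100 pM; BMP-2, Col1 and runx2 transcript levels quantified by qPCR (optimized protocol). Four independent experiments in triplicate per treatment point; mean ± SEM compared with control.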

Osteoblast [7] = assay: Induction of osteogenesis in rat calvaria-derived primary osteoblasts assessed as increase in runx2 mRNA level at 100 pM after 48 hrs by quantitative PCR analysis; format: functional, cell-based; outline: as §2
Osteoblast [8] = assay: Induction of osteogenesis in rat calvaria-derived primary osteoblasts assessed as increase in Col1 mRNA level at 100 pM after 48 hrs by quantitative PCR analysis; format: functional, cell-based; outline: as §2
Bone marrow cell = assay: Induction of mineralization in rat femur-derived bone marrow cells at 100 pM after 21 days by Alizarin Red S staining; format: functional, cell-based
Outline: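 Rat bone marrow cells (2 × 10^5) seeded and incubated 21 days with 100 pM compound; cells fixed, stained with alizarin red-S, dye extracted and optical density measured colorimetrically. Four independent experiments in triplicate; mean ± SEM versus control.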

| Structure (SMILES) | Activity (Osteoblast [1]) | Activity (Osteoblast [2]) | Activity (Osteoblast [3]) | Activity (Osteoblast [4]) | Activity [5] | Activity (Osteoblast [6]) | Activity (Osteoblast [7]) | Activity (Osteoblast [8]) | Activity (Bone marrow cell) |
| --- | --- | --- | --- | --- | --- | --- | --- | --- | --- |
| C=C[C@@](C)(CCC=C(C)C)O[C@@H]1O[C@H](CO[C@@H]2O[C@@H](C)[C@H](O)[C@@H](O)[C@H]2O)[C@@H](O)[C@H](O)[C@H]1O | inactive |  |  |  |  |  |  |  |  |
| CC1=CC(=O)CC(C)(C)[C@H]1/C=C/[C@H](C)O[C@@H]1O[C@H](CO)[C@@H](O)[C@H](O)[C@H]1O | inactive |  |  |  |  |  |  |  |  |
| C[C@@H]1O[C@@H](O[C@H]2[C@H](Oc3cc(O)c4c(=O)cc(-c5ccc(O)c(O)c5)oc4c3)O[C@H](CO)[C@@H](O)[C@@H]2O)[C@H](O)[C@H](O)[C@H]1O | inactive |  |  |  |  |  |  |  |  |
| O=c1cc(-c2ccc(O)c(O)c2)oc2cc(O[C@@H]3O[C@H](CO)[C@@H](O)[C@H](O)[C@H]3O)cc(O)c12 | inactive |  |  |  |  |  |  |  |  |
| O=c1cc(-c2cccc(O)c2)oc2cc(O)c(O[C@@H]3O[C@H](CO)[C@@H](O)[C@H](O)[C@H]3O)c(O)c12 | inactive |  |  |  |  |  |  |  |  |
| COc1cc(C(O)C(O)CO)ccc1Oc1ccc(-c2cc(=O)c3c(O)cc(O)cc3o2)cc1O (centres undefined) [PTEROSPERMIN A] |  | Active | Active | inactive | Non-toxic | Active | Active | Active | Active |
| O=C1OC(O)C=C1O (centres undefined) [PTEROSPERMIN C] |  | Active | Active | inactive | Non-toxic | Active | Active | Active | Active |
| O=C(/C=C/c1ccc(O)cc1)OC[C@H]1O[C@@H](Oc2c(-c3ccc(O)cc3)oc3cc(O)cc(O)c3c2=O)[C@H](O)[C@@H](O)[C@@H]1O [TILIROSIDE] |  | Active | Active | inactive | Non-toxic | Active | Active | Active | Active |
